ChEMBL document CHEMBL2062387, “Blockade of STAT3 activation by sorafenib derivatives through enhancing SHP-1 phosphatase activity” (Eur J Med Chem, 2012)
The source made the active and inactive calls. The rule behind the calls is not given here.

Legend:
[1] = target: Tyrosine-protein phosphatase non-receptor type 6 (Homo sapiens) (UniProt P29350); assay: Induction of SHP1 activation in IL-6-stimulated human PLC5 cells assessed as reduction of p-STAT3 at 10 uM after 24 hrs by ELISA; type: cell-based
Chain of Tyrosine-protein phosphatase non-receptor type 6 (Homo sapiens) (P29350 whole entry): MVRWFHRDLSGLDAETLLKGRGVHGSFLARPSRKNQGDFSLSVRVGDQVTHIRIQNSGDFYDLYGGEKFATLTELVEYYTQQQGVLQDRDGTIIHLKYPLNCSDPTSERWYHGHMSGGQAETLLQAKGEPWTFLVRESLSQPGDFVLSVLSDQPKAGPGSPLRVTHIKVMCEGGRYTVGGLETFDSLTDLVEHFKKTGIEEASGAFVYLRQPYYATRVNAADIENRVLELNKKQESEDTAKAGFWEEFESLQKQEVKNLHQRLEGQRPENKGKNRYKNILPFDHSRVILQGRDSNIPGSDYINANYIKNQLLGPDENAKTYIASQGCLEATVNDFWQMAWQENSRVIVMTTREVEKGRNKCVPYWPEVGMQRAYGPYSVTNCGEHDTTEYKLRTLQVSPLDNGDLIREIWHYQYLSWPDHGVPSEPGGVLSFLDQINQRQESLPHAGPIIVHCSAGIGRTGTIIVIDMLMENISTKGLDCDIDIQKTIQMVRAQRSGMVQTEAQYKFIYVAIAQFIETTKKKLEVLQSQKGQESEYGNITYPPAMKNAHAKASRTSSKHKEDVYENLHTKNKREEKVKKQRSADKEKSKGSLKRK
Method in brief: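 PLC5 cells were pre-stimulated with IL-6 at 25 ng/mL for 30 min, then treated with 10 µM compound for 24 h. Phospho-STAT3 was measured by ELISA against a DMSO control. Mean ± SD, N = 3.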

[2] = Growth inhibition of human PLC5 cells after 24 hrs by MTT assay; type: functional, cell-based; conditions: PLC5, 24 h
Method in brief: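 PLC5 cells were grown in DMEM with 10% FBS, penicillin, streptomycin and amphotericin B at 37 °C in 5% CO2. Cells were seeded in 96-well plates for 24 h, then exposed to agents in DMSO (0.1% final) in DMEM for 24 h; range 0.1–15 µM. MTT at 0.5 mg/mL was added for 2 h and absorbance read at 570 nm. Six replicates; IC50 derived.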

[3] = target: Tyrosine-protein phosphatase non-receptor type 6 (Homo sapiens) (UniProt P29350); assay: Induction of SHP1 activation in human PLC5 cells assessed as repression of Mcl-1 expression at 5 to 10 uM after 24 hrs by Western blot method; type: cell-based
Method in brief: (§1)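 PLC5 cells were treated at 5 and 10 µM for 24 h in serum-free medium. Lysates were immunoblotted for p-STAT3 (Tyr705), STAT3, Mcl-1, cyclin D1, survivin, SOCS-1, SOCS-3 and PARP.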

[4] = target: Tyrosine-protein phosphatase non-receptor type 6 (Homo sapiens) (UniProt P29350); assay: Induction of SHP1 activation in human PLC5 cells assessed as effect on SOCS-1 level at 5 to 10 uM after 24 hrs by Western blot method; type: cell-based; method in brief: as §1
[5] = target: Tyrosine-protein phosphatase non-receptor type 6 (Homo sapiens) (UniProt P29350); assay: Induction of SHP1 activation in human PLC5 cells assessed as repression of CCND1 expression at 5 to 10 uM after 24 hrs by Western blot method; type: cell-based; method in brief: as §1
[6] = target: Tyrosine-protein phosphatase non-receptor type 6 (Homo sapiens) (UniProt P29350); assay: Induction of SHP1 activation in human PLC5 cells assessed as effect on SOCS-3 level at 5 to 10 uM after 24 hrs by Western blot method; type: cell-based; method in brief: as §1
[7] = target: Tyrosine-protein phosphatase non-receptor type 6 (Homo sapiens) (UniProt P29350); assay: Induction of SHP1 activation in human PLC5 cell lysate at 10 uM after 24 hrs; type: cell-based
Method in brief: (§2)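 PLC5 cells were treated with compound for 24 h. SHP-1 was immunoprecipitated from lysates and its phosphatase activity measured with the EnzChek tyrosine phosphatase kit. Mean ± SD, N = 3.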

[8] = target: Tyrosine-protein phosphatase non-receptor type 6 (Homo sapiens) (UniProt P29350); assay: Induction of SHP1 activation in human PLC5 cells assessed as reduction of p-STAT3 at 5 to 10 uM after 24 hrs by Western blot method; type: cell-based; method in brief: as §1
[9] = target: Tyrosine-protein phosphatase non-receptor type 6 (Homo sapiens) (UniProt P29350); assay: Induction of SHP1 activation in human PLC5 cells assessed as repression of survivin expression at 5 to 10 uM after 24 hrs by Western blot method; type: cell-based; method in brief: as §1
[10] = target: Tyrosine-protein phosphatase non-receptor type 6 (Homo sapiens) (UniProt P29350); assay: Induction of SHP1 activation in human PLC5 cell lysate after 24 hrs; type: cell-based; method in brief: as §2
[11] = target: Tyrosine-protein phosphatase non-receptor type 6 (Homo sapiens) (UniProt P29350); assay: Induction of SHP1 activation in human PLC5 cells assessed as PARP cleavage at 5 to 10 uM after 24 hrs by Western blot method; type: cell-based; method in brief: as §1
[12] = target: Tyrosine-protein phosphatase non-receptor type 6 (Homo sapiens) (UniProt P29350); assay: Induction of SHP1 activation in human PLC5 cells at 1 to 15 uM after 24 hrs; type: cell-based; method in brief: as §2
PLC5 = assay: Antitumor activity against PLC5 cells xenografted in athymic NCr mouse assessed as tumor growth inhibition at 10 mg/kg, po once daily for 3 weeks; type: functional, organism-based; parameters: dose 10 mg/kg
Method in brief: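 Male NCr athymic nude mice, 5–7 weeks old, bearing PLC5 tumors. Dosing began when tumors reached 100 mm3: 10 mg/kg p.o. once daily for three weeks. Vehicle was Cremophor EL/95% ethanol (50:50), given to controls. Read-out was tumor growth.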

[13] = Ratio of SC-1 IC50 to compound IC50 for human PLC5 cells; type: functional
Mus musculus [14] = assay: Inhibition of STAT3 phosphorylation in tumor of athymic NCr mouse xenografted with PLC5 cells at 10 mg/kg, po once daily for 3 weeks by Western blot method; type: functional, organism-based; parameters: dose 10 mg/kg
Method in brief: (§3)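 Tumors came from PLC5 xenografts in nude mice dosed at 10 mg/kg/day p.o. for three weeks, with vehicle Cremophor EL/ethanol (50:50). Tumor extracts were assayed for p-STAT3 by western blot and for SHP-1 phosphatase activity.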

Mus musculus [15] = assay: Induction of SHP1 activity in tumor of athymic NCr mouse xenografted with PLC5 cells at 10 mg/kg, po once daily for 3 weeks; type: functional, organism-based; parameters: dose 10 mg/kg; method in brief: as §3

Structure (SMILES)	Activity [1]	IC50 [2] [µM]	other results
N#Cc1ccc(Oc2ccc(CNC(=O)NCc3cccc(OC(F)(F)F)c3)cc2)cc1	inactive	> 15	
CNC(=O)c1cc(Oc2cccc(NCc3cccc(OC(F)(F)F)c3)c2)ccn1	inactive	> 15	Activity [3]: inactive; Activity [4]: inactive; Activity [5]: inactive; Activity [6]: inactive; Activity [7]: inactive; Activity [8]: inactive; Activity [9]: inactive
Cc1ccc(NC(=O)Nc2ccc(Cl)c(C(F)(F)F)c2)cc1Oc1ccc(C#N)cc1	Active	4.5	
O=c1[nH]c2ccc(Oc3cccc(NS(=O)(=O)c4cccc(C(F)(F)F)c4)c3)cc2[nH]1	Active	11.5	
C[C@@H](NC(=O)Nc1ccc(Oc2ccc(C#N)cc2)cc1)c1cccc2ccccc12	inactive	> 15	
CNC(=O)c1cc(Oc2ccc(NC(=O)Nc3ccc(Cl)c(C(F)(F)F)c3)cc2)ccn1			Activity [12]: Active
CNC(=O)c1cc(Oc2cccc(NS(=O)(=O)c3ccccc3)c2)ccn1	inactive	> 15	
N#Cc1ccc(Oc2cccc(NCc3cccc(OC(F)(F)F)c3)c2)cc1	inactive	> 15	
COc1ccc(CNC(=O)NCc2ccc(Oc3ccc(C#N)cc3)cc2)cc1OC	Active	10.5	
COc1ccc(CNC(=O)Nc2ccc(Oc3ccc(C#N)cc3)cc2)cc1OC	Active	12.3	
CNC(=O)c1cc(Oc2cccc(NS(=O)(=O)c3cccc(C(F)(F)F)c3)c2)ccn1	Active	8.4	
Nc1cc(Oc2cccc(NS(=O)(=O)c3cccc(C(F)(F)F)c3)c2)ccc1[N+](=O)[O-]	Active	3.9	
N#Cc1ccc(Oc2cccc(NS(=O)(=O)c3ccccc3)c2)cc1	inactive	> 15	

Second part, led by results:

Activity [1]	Structure (SMILES)	IC50 [2] [µM]	other results
inactive	Nc1ccc(Oc2cccc(NCc3cccc(OC(F)(F)F)c3)c2)cc1N	> 15	
inactive	Nc1ccc(Oc2cccc(NS(=O)(=O)c3cccc(C(F)(F)F)c3)c2)cc1N	> 15	
Active	Nc1cc(Oc2cccc(NCc3cccc(OC(F)(F)F)c3)c2)ccc1[N+](=O)[O-]	8.3	
Active	N#Cc1ccc(Oc2cccc(NC(=O)Nc3ccc(Cl)c(C(F)(F)F)c3)c2)cc1 [SC-43]	0.5	Activity [3]: Active; Activity [4]: inactive; Activity [5]: Active; Activity [6]: inactive; Activity [10]: Dose-dependent effect; Activity [7]: Active; Activity [11]: Active; Activity [8]: Active; Activity [9]: Active
Active	O=c1[nH]c2ccc(Oc3cccc(NCc4cccc(OC(F)(F)F)c4)c3)cc2[nH]1	10.2	
Active	N#Cc1ccc(Oc2ccc(CNC(=O)Nc3ccc(Cl)c(C(F)(F)F)c3)cc2)cc1	2.1	TGI (PLC5): Active; Ratio IC50 [13]: 4; Activity [7]: Active; inhibition (Mus musculus [14]): Active; Activity (Mus musculus [15]): Active
Active	N#Cc1ccc(Oc2cccc(NC(=O)Nc3cccc(F)c3)c2)cc1	3.3	
Active	Nc1cc(Oc2cccc(NC(=O)Nc3ccc(Cl)c(C(F)(F)F)c3)c2)ccc1[N+](=O)[O-]	1.2	
Active	N#Cc1ccc(Oc2cccc(NS(=O)(=O)c3cccc(C(F)(F)F)c3)c2)cc1	2.2	
inactive	CNC(=O)c1cc(Oc2cccc(NC(=O)Nc3cccc(F)c3)c2)ccn1	> 15	
inactive	CNC(=O)c1cc(Oc2cccc(NC(=O)c3ccccc3)c2)ccn1	> 15	
inactive	N#Cc1ccc(Oc2cccc(NC(=O)c3ccccc3)c2)cc1	> 15	
